Screening data deposited in PubChem by several laboratories.
Jurkat NFkB inh: inhibitors of the PMA/ionomycin-induced NF-kB reporter in Jurkat cells; PMA/ionomycin-induced NF-kB luciferase reporter, luminescence; inhibition, % at 4 µM; actives 0.53% (n = 330,000); AID 435003; in the data active means inhibition above about 50%
XBP1 UPR activ: adaptive UPR (XBP1) activation; CHO-XBP1 luciferase reporter, IRE1-XBP1 UPR activation, luminescence; percent of tunicamycin response, DMSO as zero; activation, % at 20 µM; actives 0.33% (n = 330,000);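 active means versus positive control, 20 µM dose yields 30% or more activation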;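 further: 100% = tunicamycin at 10 µg/mL and 0% = DMSO only wells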
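Material: CHO-XBP1 cells stably carrying IRE1-XBP1-driven luciferase reporter / Amount: 1000 cells per well / Compound: 20 µM, 1% DMSO / Times: 6 h treatment, 37 °C / Detection: luciferase luminescence / Measure: % activation of reporter signal versus tunicamycin and DMSO controls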
CHOP inh: CHOP inhibition in unfolded protein response; CHO-K1 CHOP-promoter luciferase, tunicamycin-induced, 15-18 h; actives 3.8% (n = 220,000); inhibition, % at 10 µM;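 active means compounds that reduced the stress-induced luciferase reporter signal by more than about 70% of percent inhibition, limit read from the data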;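 further: 0% = tunicamycin plus vehicle and 100% = wells without tunicamycin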
697 NFkB inh: inhibitors of the PMA/ionomycin-induced NF-kB reporter in 697 B cells | inhibition, % at 4 µM | actives 0.33% (n = 330,000) | 697 B-cell NF-kB luciferase reporter, 16 h | AID 435022; in the data active means inhibition above about 35%
CHOP UPR activ: activators of apoptotic arm of unfolded protein response (CHOP) | activation, % at 10 µM | actives 0.34% (n = 330,000) | AID 449763 | CHO-CHOP luciferase reporter, UPR activation, luminescence; percent of tunicamycin response over DMSO baseline;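 active means at 10 µM dose, activation of 40% or more, normalized to positive control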;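 further: 100% = tunicamycin at 10 µg/mL and 0% = DMSO alone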
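Material: CHO-CHOP cells, stable luciferase reporter of PERK-eIF2a-CHOP signalling; quantity: 500 reporter cells seeded per well; buffer or medium: F12 medium containing 10% fetal bovine serum; compound: one dose, 10 µM in 0.5% DMSO; incubation: 6 h compound treatment, 37 °C; measured by: Steady-Glo luciferase luminescence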
Starred values were filed as active, the others as inactive; . = no result shown. This is one part of a sample in which hits are shown more often than they occur.

SMILES	Jurkat NFkB inh	XBP1 UPR activ	CHOP inh	697 NFkB inh	CHOP UPR activ
Oc1c(Cl)cc(Cl)cc1C=Nc1ccc2c(c1)OCCO2	13	-1	87*	-12	-2
CCOC(=O)c1c(C)[nH]c(O)c1C=Nc1ccc(C(F)(F)F)cc1	1	0	82*	2	6
CCOC(=O)C1(C)NC(c2ccco2)C2C(=O)N(C)C(=O)C21 (stereo not given)	-12	0	-14	4	-1
Cc1sc2ncnc(NCCc3ccc(S(N)(=O)=O)cc3)c2c1C	43	1	73*	2	3
CCOC(=O)c1sc(NC(=O)CSc2n[nH]c(-c3ccncc3)n2)c(C#N)c1C	-7	-1	85*	-14	0
Cn1c(=O)[nH]c(=O)c2c1nc(SCC(O)CO)n2Cc1ccccc1Cl (stereo not given)	1	-2	7	-1	0
CC(C)(C)NC(=O)Cn1cc(C#N)c2cc(Br)ccc21	-5	-3	79*	25	1
O=C(O)C1=C[C@H](c2ccc(Br)cc2)C[C@H](OCc2ccc(CO)cc2)O1	-15	2	-4	-2	0
Cc1nc(-c2cccnc2)sc1C(=O)Nc1cccc(C(F)(F)F)c1	1	-2	83*	-29	-4
COc1ccc(OCC(=O)Nc2nc3ccccc3[nH]2)cc1	-28	6	-27	-29	5
CCc1cccc2c(C(=O)COC(=O)c3ccc([N+](=O)[O-])s3)c[nH]c12	1	5	73*	10	0
CCCCC#Cc1ccc2c(c1)COc1c3ccccc3nn1-2	-140	0	0	-228	4
O=C(Nc1ccc2c(c1)OCCO2)c1ccccn1	-70	-10	67	-73	-6
COC(=O)c1ccc(OCC(O)CN2CCN(C(=O)c3ccco3)CC2)c(OC)c1 (stereo not given)	-8	3	.	6	0
O=C(Cc1ccc(Cl)cc1Cl)Nc1ccc(OC(F)F)c(Cl)c1	6	-2	95*	11	2
COc1ccc(N2CCN(C(CNC(=O)OCc3ccccc3)c3ccco3)CC2)cc1 (stereo not given)	-3	-1	-11	-24	0
O=C(O)c1cc(S(=O)(=O)N2CCN(C(=O)c3ccco3)CC2)c(Cl)cc1Cl	2	3	.	4	0
C/C(=N\NC(=O)c1c(Br)c(C)nn1C)c1cccc(NC(=O)C2CCC2)c1	-5	2	-2	11	2
O=Cc1[nH]c2ccccc2c1N(C(=O)CCl)c1ccccc1	.	.	87*	.	.
O=C(CSCCNS(=O)(=O)c1ccccc1)Nc1ccccc1	-4	-3	74*	3	0
O=C(CCNS(=O)(=O)c1cccc2nonc12)NCCc1ccc(Cl)cc1	-4	1	76*	-12	-1
COc1ccc2[nH]c3c(=O)n(N)c(=O)[nH]c3c2c1	7	-5	.	3	0
O=C(Nc1nnc(-c2ccc3c(c2)CCCC3)o1)c1ccccc1	-5	-2	100*	-40	-3
CCC(C)n1c(SCc2ccc([N+](=O)[O-])cc2)nc2ccsc2c1=O (stereo not given)	7	2	74*	-18	2
NC(=O)C1CCN(c2ccc3c(c2)S(=O)(=O)c2ccccc2C3=O)CC1	-40	12	.	-4	2
SMILES	Jurkat NFkB inh	XBP1 UPR activ	CHOP inh	697 NFkB inh	CHOP UPR activ
S=C(NNc1ccnc2cc(Cl)ccc12)Nc1ccc(Cl)cc1Cl	11	9	96*	-27	7
N#Cc1cc2c(nc1SCc1ccc(Cl)nc1)CCCCC2	15	5	22	-1	-1
CCCCCCCCCCCCCCCCOCC(COCC(F)(F)F)OP(=O)(O)OCO (stereo not given)	.	.	-5	.	.
CC(C)(C)C(=O)N1CCN(c2nc3ccccc3o2)CC1	-4	1	-18	6	3
NNC(=O)c1ccc(COc2ccc3ccccc3c2)cc1	-86	-2	85*	-80	2
CCOc1ccc(N(CC(=O)NC2CCCC2)S(=O)(=O)c2c(C)[nH]c(=O)[nH]c2=O)cc1	4	-3	11	14	-1
Cc1cccc(/C=C2/SC(=O)N(Cc3ccccc3)C2=O)n1	-9	0	93*	9	4
Cc1cc(C)c(S(=O)(=O)Nc2ccnc(-c3cccnc3)n2)c(C)c1	-4	-1	-10	21	-2
COc1cccc(NS(=O)(=O)c2c(C)cc(C)cc2C)c1	1	0	95*	6	2
O=C(Nc1ccc(/C=C/c2nc3ccccc3o2)cc1)c1c(F)cccc1F	-127	-5	23	-115	5
COc1ccccc1C(=O)N(Cc1nc(-c2ccc(Cl)cc2)no1)C(C)C	3	-3	75*	11	-2
COCCNS(=O)(=O)c1ccc(OCC(=O)OC)c(Cl)c1	16	2	92*	24	15
O=S(=O)(Nc1cc(Sc2cccc3cccnc23)c(O)c2ccccc12)c1ccccc1	.	.	101*	.	.
Cc1ccc(OCC(O)C(C)NC(C)C)c2c1CCC2 (stereo not given)	.	.	-4	.	.
Cc1ccc(OCc2nc(-c3ccccc3)no2)cc1	-54	2	19	-72	8
Cc1cc(O)c(C(C)C)cc1C1(c2cc(C(C)C)c(O)cc2C)OC(=O)c2ccccc21	8	-7	106*	-16	23
C=CCN=C1CCCc2c1[nH]c1ccc(C)cc21	-3	10	22	8	0
CN(C1CCCCC1)S(=O)(=O)c1ccc(=S)[nH]c1	2	0	.	0	-1
NC(=O)c1nn(-c2ccccc2)nc1NC(=O)Cn1nnc(-c2ccccc2)n1	4	0	72*	6	3
COc1ccc2cc(C)c(SCC(=O)Nc3cc(C)on3)nc2c1	9	23	84*	10	13
CCOc1ccc(N2C(=O)CC(SC(=NC)Nc3ccc4c(c3)OCO4)C2=O)cc1 (stereo not given)	-6	-2	73*	-9	-4
Cc1ccc(CNC(=O)CSc2nc(N3CCCCC3)nc(N3CCCCC3)n2)cc1	-15	-4	71*	-18	1
CCc1cc(C(=O)Cc2ccc(F)cc2)c(O)cc1O	4	1	65	-4	0
O=C(CSc1nnc(-c2ccccc2)c(-c2ccccc2)n1)N1CCOCC1	-1	-4	72*	2	-2
Cc1ccc(CSCC(=O)N/N=C/c2sccc2C)cc1	-12	4	95*	-9	0
S=c1[nH]nc(-c2cccs2)n1/N=C/c1cn(-c2ccccc2)nc1-c1ccccc1	5	14	-17	-7	4
CCOC(=O)c1cc2sccc2n1CC(=O)N1CCc2ccccc21	4	-4	74*	-4	-2
